Measurements: ChEMBL document CHEMBL3784993, “Synthesis and anticancer activity of some 5-fluoro-2'-deoxyuridine phosphoramidates” (Bioorg Med Chem, 2016)

Columns and labels:
HeLa [1] = experiment: Cytotoxicity against human HeLa cells after 72 hrs by SRB assay; assay type: functional, cell-based
Procedure, shortened: (§1)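 SRB protein-stain assay. Cells were seeded at about 10,000 per well and grown 24 h to a partial monolayer. They were then exposed for 72 h at 37 °C (5% CO2, 90% RH) to six concentrations: 0.1, 0.2, 1, 2, 10 and 20 µM. Final DMSO was ≤0.1%. Cells were TCA-fixed and stained with 0.4% SRB, and OD was read at 490 nm. Survival was expressed versus untreated cells. Cytarabine served as internal standard, with three experiments.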

KB = experiment: Cytotoxicity against human KB cells after 72 hrs by SRB assay; assay type: functional, cell-based; procedure, shortened: as §1
MCF7 [2] = experiment: Cytotoxicity against human MCF7cells after 72 hrs by SRB assay; assay type: functional, cell-based; conditions: MCF7, 72 h
HepG2 [3] = experiment: Cytotoxicity against human HepG2 cells after 72 hrs by SRB assay; assay type: functional, cell-based; conditions: HepG2, 72 h
[4] = Cytotoxicity against HDF cells after 72 hrs by SRB assay; assay type: cell-based; conditions: Homo sapiens
HeLa [5] = experiment: Selectivity index, ratio of IC50 for HDF cells to IC50 for human HeLa cells; assay type: functional
Procedure, shortened: (§2)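 SI is calculated as the IC50 in normal human dermal fibroblasts (HDF) divided by the IC50 in the respective cancer line. Both values come from 72 h SRB assays. SD is from three independent experiments.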

[6] = Selectivity index, ratio of IC50 for HDF cells to IC50 for human KB cells; assay type: functional; procedure, shortened: as §2
MCF7 [7] = experiment: Selectivity index, ratio of IC50 for HDF cells to IC50 for human MCF7 cells; assay type: functional; procedure, shortened: as §2
HepG2 [8] = experiment: Selectivity index, ratio of IC50 for HDF cells to IC50 for human HepG2 cells; assay type: functional; procedure, shortened: as §2
143B [9] = experiment: Selectivity index, ratio of IC50 for HDF cells to IC50 for human 143B cells; assay type: functional; procedure, shortened: as §2
143B [10] = experiment: Cytotoxicity against human 143B cells after 72 hrs by SRB assay; assay type: functional, cell-based; procedure, shortened: as §1
143B [11] = experiment: Cytotoxicity against human thymidine kinase deficient 143B cells after 72 hrs by SRB assay; assay type: functional, cell-based; procedure, shortened: as §1
MCF7 [12] = experiment: Potency index, ratio of IC50 for 5-fluoro-2'-deoxyuridine to IC50 for test compound for cytotoxicity against human MCF7cells after 72 hrs by SRB assay; assay type: functional
HeLa [13] = experiment: Cytotoxicity against human HeLa cells after 72 hrs in presence of human recombinant cytochrome P450 isoform mixture by SRB assay; assay type: functional, cell-based

| Compound | IC50 (HeLa [1]) | IC50 (KB) | IC50 (MCF7 [2]) | IC50 (HepG2 [3]) | IC50 [4] | Ratio IC50 (HeLa [5]) | Ratio IC50 [6] | Ratio IC50 (MCF7 [7]) | Ratio IC50 (HepG2 [8]) | Ratio IC50 (143B [9]) | IC50 (143B [10]) | IC50 (143B [11]) | Ratio IC50 (MCF7 [12]) | IC50 (HeLa [13]) |
| --- | --- | --- | --- | --- | --- | --- | --- | --- | --- | --- | --- | --- | --- | --- |
| COC(=O)[C@H](C)NP(=O)(OC[C@H]1O[C@@H](n2cc(F)c(=O)[nH]c2=O)C[C@@H]1O)Oc1ccccc1 (stereo partly drawn) | 23.5 µM | 18 µM | 29.1 µM | 25.9 µM | 43.1 µM | – | – | – | – | – | – | – | – | – |
| O=c1[nH]c(=O)n([C@H]2C[C@H](O)[C@@H](COP(=O)(NCC(F)(F)F)Oc3ccc(Cl)cc3)O2)cc1F (stereo partly drawn) | 3.09 µM | 1.93 µM | 1.82 µM | 3.48 µM | 4.19 µM | 1.36 | 2.17 | 2.3 | 1.2 | 2.33 | 1.8 µM | 2.51 µM | – | – |
| CCNP(=O)(OC[C@H]1O[C@@H](n2cc(F)c(=O)[nH]c2=O)C[C@@H]1OC(=O)OC(C)(C)C)Oc1ccc(Cl)cc1 (stereo partly drawn) | 2.66 µM | 3.37 µM | 1.42 µM | 4.26 µM | 6.02 µM | 2.26 | 1.79 | 4.24 | 1.41 | 1.37 | 4.4 µM | 9.11 µM | 9 | – |
| CCCCNP(=O)(OC[C@H]1O[C@@H](n2cc(F)c(=O)[nH]c2=O)C[C@@H]1O)Oc1ccc(Cl)cc1 (stereo partly drawn) | > 100 µM | > 100 µM | > 100 µM | > 100 µM | > 100 µM | – | – | – | – | – | – | – | – | > 100 µM |
| COC(=O)[C@H](C)NP(=O)(OC[C@H]1O[C@@H](n2cc(F)c(=O)[nH]c2=O)C[C@@H]1O)Oc1ccc(Cl)cc1 (stereo partly drawn) | 4.11 µM | 4.22 µM | 4.54 µM | 6.65 µM | 18.4 µM | 4.49 | 4.37 | 4.06 | 2.77 | 4.58 | 4.03 µM | 8.67 µM | – | – |
| CC(C)(C)OC(=O)O[C@H]1C[C@H](n2cc(F)c(=O)[nH]c2=O)O[C@@H]1COP(=O)(NCC(F)(F)F)Oc1ccc(Cl)cc1 (stereo partly drawn) | 14.6 µM | 14.6 µM | 4.05 µM | 18.8 µM | 37.1 µM | – | – | – | – | – | 0.28 µM | 2.01 µM | – | – |
| C=CCNP(=O)(OC[C@H]1O[C@@H](n2cc(F)c(=O)[nH]c2=O)C[C@@H]1OC(=O)OC(C)(C)C)Oc1ccc(Cl)cc1 (stereo partly drawn) | 19.1 µM | 16.5 µM | 12.8 µM | 17 µM | 27.2 µM | – | – | – | – | – | – | – | – | – |
| CCCCNP(=O)(OC[C@H]1O[C@@H](n2cc(F)c(=O)[nH]c2=O)C[C@@H]1OC(=O)OC(C)(C)C)Oc1ccc(Cl)cc1 (stereo partly drawn) | 76 µM | 66.4 µM | 80.1 µM | 64.2 µM | 87 µM | – | – | – | – | – | – | – | – | 71.4 µM |
| CCCNP(=O)(OC[C@H]1O[C@@H](n2cc(F)c(=O)[nH]c2=O)C[C@@H]1OC(=O)OC(C)(C)C)Oc1ccc(Cl)cc1 (stereo partly drawn) | 49.3 µM | 27.2 µM | 20.8 µM | 26 µM | 61.1 µM | – | – | – | – | – | – | – | – | 45.2 µM |
| CC(C)(C)OC(=O)O[C@H]1C[C@H](n2cc(F)c(=O)[nH]c2=O)O[C@@H]1COP(=O)(NCCCN=[N+]=[N-])Oc1ccc(Cl)cc1 (stereo partly drawn) | 52.5 µM | 54.9 µM | 58.5 µM | 46.9 µM | 57.2 µM | – | – | – | – | – | – | – | – | 24.1 µM |
| [N-]=[N+]=NCCCNP(=O)(OC[C@H]1O[C@@H](n2cc(F)c(=O)[nH]c2=O)C[C@@H]1O)Oc1ccc(Cl)cc1 (stereo partly drawn) | 22.2 µM | 22.6 µM | 27 µM | 22.6 µM | 41 µM | – | – | – | – | – | – | – | – | 13.5 µM |
| C=CCNP(=O)(OC[C@H]1O[C@@H](n2cc(F)c(=O)[nH]c2=O)C[C@@H]1O)Oc1ccc(Cl)cc1 (stereo partly drawn) | 89.3 µM | 38.7 µM | 94.5 µM | 96.7 µM | 92.1 µM | – | – | – | – | – | – | – | – | – |
| CC(C)(C)OC(=O)O[C@H]1C[C@H](n2cc(F)c(=O)[nH]c2=O)O[C@@H]1COP(=O)(NCCCCN=[N+]=[N-])Oc1ccc(Cl)cc1 (stereo partly drawn) | 36 µM | 35.6 µM | 35.4 µM | 58.9 µM | 48.3 µM | – | – | – | – | – | – | – | – | 17.7 µM |
| COC(=O)[C@H](C)NP(=O)(OC[C@H]1O[C@@H](n2cc(F)c(=O)[nH]c2=O)C[C@@H]1OC(=O)OC(C)(C)C)Oc1ccc(Cl)cc1 (stereo partly drawn) | 1.65 µM | 1.54 µM | 2.56 µM | 3.47 µM | 6.21 µM | 3.76 | 4.03 | 2.39 | 1.66 | 4.11 | 1.51 µM | 3.07 µM | – | – |
| [N-]=[N+]=NCCCCNP(=O)(OC[C@H]1O[C@@H](n2cc(F)c(=O)[nH]c2=O)C[C@@H]1O)Oc1ccc(Cl)cc1 (stereo partly drawn) | 72.1 µM | 71.3 µM | 67.6 µM | > 100 µM | > 100 µM | – | – | – | – | – | – | – | – | 20.6 µM |
| C#CCNP(=O)(OC[C@H]1O[C@@H](n2cc(F)c(=O)[nH]c2=O)C[C@@H]1OC(=O)OC(C)(C)C)Oc1ccc(Cl)cc1 (stereo partly drawn) | 4.36 µM | 4.37 µM | 4.71 µM | 3.66 µM | 7.21 µM | 1.65 | 1.65 | 1.53 | 1.97 | 2.39 | 3.02 µM | 3.62 µM | – | – |
| CC(C)(C)OC(=O)O[C@H]1C[C@H](n2cc(F)c(=O)[nH]c2=O)O[C@@H]1CO | 63.5 µM | 75.9 µM | 64.2 µM | 80.4 µM | > 100 µM | – | – | – | – | – | 18 µM | 47 µM | – | – |
| COC(=O)[C@H](C)NP(=O)(OC[C@H]1O[C@@H](n2cc(F)c(=O)[nH]c2=O)C[C@@H]1OC(=O)OC(C)(C)C)Oc1ccccc1 (stereo partly drawn) | 8.34 µM | 8.34 µM | 6.29 µM | 9.28 µM | 17.5 µM | – | – | – | – | – | – | – | – | – |
| CCCNP(=O)(OC[C@H]1O[C@@H](n2cc(F)c(=O)[nH]c2=O)C[C@@H]1O)Oc1ccc(Cl)cc1 (stereo partly drawn) | 50.2 µM | 50.4 µM | 27.2 µM | 41.9 µM | 61 µM | – | – | – | – | – | – | – | – | 45.9 µM |
| CNP(=O)(OC[C@H]1O[C@@H](n2cc(F)c(=O)[nH]c2=O)C[C@@H]1OC(=O)OC(C)(C)C)Oc1ccc(Cl)cc1 (stereo partly drawn) | 7.27 µM | 7.28 µM | 8.18 µM | 6.55 µM | 12.4 µM | – | – | – | – | – | 6.72 µM | 13.1 µM | – | – |
| CNP(=O)(OC[C@H]1O[C@@H](n2cc(F)c(=O)[nH]c2=O)C[C@@H]1O)Oc1ccc(Cl)cc1 (stereo partly drawn) | 5.78 µM | 4.45 µM | 4.44 µM | 9.34 µM | 11.8 µM | 2.05 | 2.66 | 2.66 | 1.27 | 5.58 | 2.12 µM | 12.7 µM | – | – |
| CCNP(=O)(OC[C@H]1O[C@@H](n2cc(F)c(=O)[nH]c2=O)C[C@@H]1O)Oc1ccc(Cl)cc1 (stereo partly drawn) | 8.19 µM | 8.21 µM | 19.4 µM | 5.39 µM | 16.3 µM | – | – | – | – | – | 2.41 µM | 16 µM | – | – |
| C#CCNP(=O)(OC[C@H]1O[C@@H](n2cc(F)c(=O)[nH]c2=O)C[C@@H]1O)Oc1ccc(Cl)cc1 (stereo partly drawn) | 10.6 µM | 25.3 µM | 12 µM | 24.5 µM | 31 µM | – | – | – | – | – | 3.61 µM | 3.9 µM | – | – |
| Nc1ccn([C@@H]2O[C@H](CO)[C@@H](O)[C@@H]2O)c(=O)n1 [CYTARABINE] | – | – | – | 2.86 µM | 4.99 µM | 1.41 | 1.23 | 1.31 | 1.75 | 2.42 | 2.06 µM | 16.9 µM | – | – |
| O=c1[nH]c(=O)n([C@H]2C[C@H](O)[C@@H](CO)O2)cc1F [FLOXURIDINE] | – | – | – | 8.91 µM | 13.1 µM | 2.01 | 1.5 | 1.07 | 1.47 | 2.17 | 6.02 µM | 14.1 µM | – | – |
| O=c1[nH]cc(F)c(=O)[nH]1 [FLUOROURACIL] | – | – | – | 6.6 µM | 7.02 µM | 1.13 | 1.45 | 1.08 | 1.06 | 0.54 | 13 µM | 16.3 µM | – | – |
| Oc1ccc(Cl)cc1 [PARACHLOROPHENOL] | 1680 µM | 1450 µM | 1880 µM | 1700 µM | 1850 µM | – | – | – | – | – | – | – | – | – |
